Screens (PubChem BioAssay)
Most compounds without a hit are left out; they make up all but 3.1% or so of the library.
T cruzi inh: inhibitors of intracellular T. cruzi growth, primary screen, luminescence, NIH3T3 host cells; inhibition, % (concentration not given with the values); actives 1.4% (n = 300,000); T. cruzi beta-gal in NIH3T3, 90 h;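 active = mean inhibition across valid replicates above about 55%, limit read from the data; inconclusive = mean below that limit but half or more replicates reach it; inactive = mean below it, under half of replicates reach it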;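 also: signal also drops with host cell toxicity which is not excluded here; 0% = plate median of DMSO wells and 100% = zero luminescence signal; higher percent means less beta-gal luminescence so fewer parasites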
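assay system = mouse NIH/3T3 fibroblasts infected with β-gal-expressing T. cruzi Tulahuen C4 | input = 5,000 NIH/3T3 host cells per well | buffer or medium = DMEM plus 2% FBS | timing = 3 h host attachment, then at least 90 h co-culture | measured by = GalScreen luminescence, 60 min | evaluation = luminescence reflecting intracellular parasite burden, expressed as percent inhibition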
CSC inhib: cancer stem cell viability inhibitors, primary screen, luminescence; cancer stem cell-like cells viability; inhibition, % at 7.5 µM; actives 1.1% (n = 300,000); AID 2717, 2010; in the data active = inhibition above about 75%; inconclusive = no clear call, values can overlap the other calls; tested in HMLE shEcad cells
Calb FLC: C. albicans growth inhibition with fluconazole, primary screen, CaCi-2 strain, Alamar Blue fluorescence. growth inhibition, % (concentration not given with the values). C. albicans CaCi-2 + fluconazole, 48 h. actives 0.57% (n = 300,000). AID 1979, 2009;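 active = growth inhibition above about 58% in most replicates, limit read from the data, passing the limit was not always enough; inconclusive = exactly half the replicates above a set limit; inactive = most replicates below a set limit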;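 also: all wells also contain fluconazole at 8 µg/ml as a sub-toxic cotreatment; 0% = median of DMSO wells and 100% = median of geldanamycin control wells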
H9c2 TAG inh: inhibitors of triacylglycerol accumulation, primary screen, cell-based, uHTS, fluorescence, H9c2; AID 651582, 2012; actives 0.66% (n = 230,000); H9c2 cells, Nile Red lipid (TAG) fluorescence; cells loaded with 200 µM oleic acid; inhibition, % at 12.5 µM;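 active = pattern-corrected inhibition of lipid staining of at least 50% with the nuclear-stain viability signal not falling by more than 50%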;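 also: 0% = DMSO wells and 100% = triacsin C control wells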
A1 inh: caspase 3/7 activation in MEF A1-2A-BIM cells, primary screen, A1 inhibitor project, cell-based, luminescence, HTS; Caspase-Glo 3/7 luminescence, 3 h; percent of clofoctol response, vehicle zero; caspase activation, % (no concentration beside the values); actives 0.066% (n = 330,000); AID 2462, 2010;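 active = over half of replicate activation scores above 10%, or exactly half above 10 with the replicate mean above 10; inconclusive = replicate mean below 10 yet half the replicates above 10; inactive = over half of replicates below 10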
Beta apoptosis: inhibitors of cytokine-induced beta cell apoptosis, primary screen, luminescence; INS-1E cytokine-induced death, ATP luminescence, 48 h; percent of positive-control rescue, neutral wells zero; protection from apoptosis, % (test concentration not listed); actives 0.8% (n = 300,000);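 active = Every replicate reaches about 75%, or at least half do and their mean reaches it too, limit read from the data; inconclusive = At least half of replicates reach the limit but their mean does not; inactive = Under half of replicates reach the limit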;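 also: 0% = cytokine-treated negative control wells and 100% = positive control rescue; higher means more ATP so stronger rescue from cytokine killing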
Active calls of the source: *; ? = inconclusive; nt = no result given.

SMILES	T cruzi inh	CSC inhib	Calb FLC	H9c2 TAG inh	A1 inh	Beta apoptosis
CCOc1cc(CNc2ccc(N3CCCCC3)cc2)cc(Br)c1OCC(=O)NC(C)(C)C	58*	45	-10	nt	0	nt
CC(CNC(=O)COc1ccc2c(c1)OCO2)c1ccccc1 (stereo unspecified)	nt	-9	nt	3	0	2
Cn1c(N2CCOCC2)c(/C=N/OC(=O)c2ccc(F)cc2)c2ccccc21	65*	12	94*	nt	-1	65
COc1ccnc(N2CCN(c3ccccc3)CC2)c1C#N	2	nt	79*	nt	-1	nt
O=C(O)c1ccccc1C(=O)NCc1ccc(F)cc1	-8	8	-8	nt	0	-3
C[C@H]1CN([C@@H](C)CO)C(=O)c2cc(NC(=O)C3CCCCC3)ccc2O[C@H]1CN(C)C(=O)Nc1ccc2c(c1)OCO2	nt	-14	nt	nt	0	-3
COc1ccc(-c2sc3ccccc3c2C#CC2(O)CCCCC2)cc1	31	89*	2	6	0	-4
Cc1nnc(SCC(=O)NNC(=O)COc2ccc(Cl)cc2)n1C	-9	nt	2	nt	0	-5
Nc1nnnn1/N=C/C=C/c1ccccc1	-5	-9	0	-9	1	2
CN(C)c1ccc(NC(=O)Nc2ccc3c(c2)c(=O)n(C)n3Cc2ccc(Cl)cc2)cc1	nt	nt	nt	4	nt	nt
CN1CCN(c2nc(-c3ccccc3)nc(-c3ccc(F)cc3)c2C#N)CC1	55*	30	16	25	0	10
Oc1c(C(Nc2ccccn2)c2ccccn2)ccc2cccnc12 (stereo unspecified)	55*	-4	3	-23	0	87*
O=C(COCc1cc(-c2ccc3c(c2)OCO3)on1)N1CCN(c2cccc(C(F)(F)F)c2)CC1	-2	119*	-2	nt	0	-13
Nc1ccc(S(=O)(=O)NNC(=O)C(=O)NNc2ccccc2)cc1	67*	-6	106*	nt	1	-4
C/C=C(/C)C(=O)OC1CC(C)(C)C[C@H]2C3=CC[C@@H]4[C@@]5(C)CCC(O[C@@H]6O[C@@H](C(=O)O)[C@@H](O)C(O[C@@H]7OC[C@H](O)[C@@H](O)[C@@H]7O[C@@H]7OC(CO)C(O)[C@@H](O)[C@@H]7O)C6O[C@@H]6OC(CO)C(O)C(O)C6O)[C@@](C)(CO)[C@@H]5CC[C@]4(C)[C@]3(C)CC(O)[C@@]12CO (stereo partly specified)	nt	33	nt	6	1	44
COc1ccc(/C=N/n2c(C)nc3c([nH]c4ccccc43)c2=O)cc1CN1CCCC(C)(C)C1	34	1	3	3	1	26
O=NN(CCc1ccncc1)c1ccc(OCc2ccccc2)cc1	72*	18	-2	-26	-1	99*
Cc1cc([N+](=O)[O-])ccc1N1C(=O)c2ccc(C(=O)Nc3ccccc3C(=O)O)cc2C1=O	-9	4	-2	nt	0	-6
CCOc1ccc(C2NCCc3cc(OC)c(OC)cc32)cc1OC (stereo unspecified)	29	-2	-14	nt	0	10
CC(C)(C)Cc1nnc(NC(=O)CSc2ccccc2)s1	-2	4	6	5	0	nt
Cc1ccc(C(=O)CSc2nc(-c3ccccc3)ccc2C#N)cc1	?	84*	-23	nt	0	-6
Nc1cccc(-c2c[nH]c3ncc(-c4cccnc4)cc23)c1	nt	nt	nt	-18	nt	nt
COc1cc(/C=N\NC(=O)c2ccc(Cn3cc(Br)c([N+](=O)[O-])n3)o2)cc(OC)c1O	52	13	3	nt	-1	6
COc1ccc2[nH]c3c(c2c1)CCN1C(=O)C(CC(=O)NCC24CC5CC(CC(C5)C2)C4)C[C@H](C(=O)N2CCOCC2)[C@@]31C (stereo partly specified)	nt	nt	nt	18	nt	nt
Cc1nn(-c2ccccc2)c(Cl)c1C(=O)NNC(=O)c1ccccc1O	nt	35	nt	-20	-2	43
SMILES	T cruzi inh	CSC inhib	Calb FLC	H9c2 TAG inh	A1 inh	Beta apoptosis
CCCn1c(SCc2nc(-c3cccs3)no2)nnc1-c1ccncc1	7	-8	2	nt	-1	-2
CC[n+]1c(/C=C/C=C/N(C(C)=O)c2ccccc2)sc2ccccc21	29	30	89*	-365	-1	13
Cc1ccc(N(C(=O)c2csnn2)C(C(=O)NC2CCCCC2)c2ccccn2)cc1C (stereo unspecified)	8	-6	2	nt	0	-3
OC(COCC(F)(F)C(F)(F)C(F)(F)C(F)F)Cn1c2ccccc2c2ccccc21 (stereo unspecified)	59*	103*	2	nt	0	3
COc1ccc2[nH]c(C(=O)N3CCCN(Cc4ccc(F)cc4)CC3)cc2c1	60*	5	3	0	-1	-1
Cc1cc(C(=O)N2CCc3c([nH]c4ccccc34)C2c2cccc(Cl)c2)nn1C (stereo unspecified)	56*	15	30	8	0	6
COc1ccccc1C(c1nnnn1Cc1ccco1)N1CCN(c2cccc(C)c2C)CC1 (stereo unspecified)	74*	42	-1	30	0	6
CC1(C)C([N+](=O)[O-])C(c2ccc(F)cc2)NC(c2ccc(F)cc2)C1[N+](=O)[O-] (stereo unspecified)	9	8	-1	-5	0	-1
CC(C)OP(=O)(c1ccc(N(C)C)cc1)C(O)c1ccc(C(C)C)cc1 (stereo unspecified)	11	-15	4	nt	0	8
C/C(=N/NC(=S)Nc1cccc(C)c1)c1cccc([N+](=O)[O-])c1	56*	7	26	4	0	15
c1ccc(COc2ccccc2CNC23CC4CC(CC(C4)C2)C3)cc1	56*	41	95*	38	-1	35
COc1ccc(-n2cc(CN(C)C(C)c3ccncn3)c(-c3cccc(F)c3)n2)cc1 (stereo unspecified)	66*	-6	-11	-12	0	-7
O=C(NN(C(=O)c1ccccc1)c1cccs1)c1ccccc1	nt	nt	nt	3	nt	nt
COc1cc(C(=O)NCCSc2ccc(F)cc2)cc(OC)c1OC	-4	-9	-4	nt	0	-6
Cc1nnc2ccc(Oc3ccc(-c4ccccc4)cc3)nn12	-106	-3	?	nt	-1	92*
COc1ccc2[nH]c(C(=O)NCCCN3CCCC3=O)c(C)c2c1	-14	-9	8	nt	-1	nt
O=C1c2ccccc2C(=O)N1CC#CCN1CCN(C(c2ccccc2)c2ccccc2)CC1	10	96*	9	nt	0	-2
COc1ccc([N+](=O)[O-])cc1NC(=O)COC(=O)C1CC1	56*	nt	-2	5	0	5
O=C(O)c1cc(NC(=O)c2ccc(Cl)c([N+](=O)[O-])c2)cc(C(=O)O)c1	-6	-2	1	-8	-1	nt
C#CCOCCOCCOCCNc1nc(N2CCN(C(=O)CCCCCCCCCCNC(=O)[C@H](CO)n3cc(CCCCCN)nn3)CC2)nc(N2CCN(C(=O)CCCCCCCCCCNC(=O)[C@H](CCCN=C(N)N)n3cc(C[C@@H](C)CC)nn3)CC2)n1	nt	12	nt	nt	-1	89*
CCCS(=O)(=O)c1nc(S(=O)(=O)c2ccc(C)cc2)c(N2CCCC(C)C2)s1 (stereo unspecified)	-6	4	-2	nt	-1	5
Cc1noc(C)c1NC(=O)Nc1ccc2c(c1)C(=O)N([C@H](C)CO)C[C@H](C)[C@@H](CN(C)S(=O)(=O)c1c(C)noc1C)O2	nt	1	nt	nt	0	0
Cn1ccsc1=NC(=O)c1ccccc1F	-5	-10	2	nt	0	0
